Calls of active or inactive are those of the source. No cut-off for these calls is given here.
How the values were obtained:
Mus musculus [1] = experiment: Antitumor activity in CF1 mice bearing Ehrlich ascites carcinoma measured as percentage inhibition at 5 mg/kg; format: functional
Outline: (§1)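 Ehrlich ascites model in male CF1 mice (22–25 g): 2 × 10⁶ cells ip on day 0, ip dosing days 1–8, kill on day 9. Percent inhibition = 100 − [(treated volume × treated ascrit)/(control volume × control ascrit)]. Greater than 80% was taken as significant. Vehicle was 0.05% Tween 80, alone or with 5% absolute EtOH. 6-Mercaptopurine was the positive control.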

Mus musculus [2] = experiment: Antitumor activity in CF1 mice bearing Ehrlich ascites carcinoma measured as survivors on day 9 at 1 mg/kg; 5/6; format: functional
Mus musculus [3] = experiment: Antitumor activity in CF1 mice bearing Ehrlich ascites carcinoma measured as percentage inhibition at 1 mg/kg; format: functional
Outline: (§2)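 In the Ehrlich ascites model, male CF1 mice (22–25 g) received 2 × 10⁶ cells ip on day 0 and compound ip on days 1–8, with a vehicle of 0.05% Tween 80 ± 5% EtOH. Ascites volume and ascrit were taken on day 9. % inhibition = 100 − [(vol × ascrit, treated)/(vol × ascrit, control)], with >80% taken as significant.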

Mus musculus [4] = experiment: Antitumor activity in CF1 mice bearing Ehrlich ascites carcinoma measured as percentage inhibition at 10 mg/kg; IA= inactive; format: functional, organism-based; set-up: dose 10 mg/kg; outline: as §2
Mus musculus [5] = experiment: Antitumor activity in CF1 mice bearing Ehrlich ascites carcinoma measured as survivors on day 9 at 10 mg/kg; 5/6; format: functional
Mus musculus [6] = experiment: Antitumor activity in CF1 mice bearing Ehrlich ascites carcinoma measured as ascites volume at 1 mg/kg; format: functional
Outline: (§3)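 Ehrlich ascites cells (2 × 10⁶) were implanted ip in male CF1 mice (22–25 g) on day 0. Dosing was ip on days 1–8 in 0.05% Tween 80 or 5% EtOH/0.05% Tween 80, with vehicle controls. Mice were killed on day 9, and ascites fluid volume per mouse was measured.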

Mus musculus [7] = experiment: Antitumor activity in CF1 mice bearing Ehrlich ascites carcinoma measured as ascites volume at 5 mg/kg; format: functional
Outline: (§4)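 Male CF1 mice (22–25 g) received 2 × 10⁶ Ehrlich carcinoma cells ip on day 0. Dosing was ip daily on days 1–8, with sacrifice on day 9. Ascites fluid volume per mouse and ascrit (packed cell volume) were measured for each group. Vehicle was 0.05% Tween 80, or 5% absolute EtOH in 0.05% Tween 80, used for both compound and control. 6-Mercaptopurine was the positive control.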

Mus musculus [8] = experiment: Average days survived for treated / average days survived for control at 1 (mg/kg); 9.4/9.2; format: functional
Mus musculus [9] = experiment: Antitumor activity in CF1 mice bearing Ehrlich ascites carcinoma measured as survivors on day 9 at 5 mg/kg; 5/5; format: functional
Mus musculus [10] = experiment: Antitumor activity in CF1 mice bearing Ehrlich ascites carcinoma measured as percent ascrit packed cell volume at 1 mg/kg; format: functional
Outline: (§5)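 CF1 male mice (22–25 g) were inoculated ip with 2 × 10⁶ Ehrlich cells on day 0 and treated ip on days 1–8 in 0.05% Tween 80 or 5% EtOH/0.05% Tween 80 vehicle. On day 9 the mice were sacrificed, and the ascrit (packed cell volume) of the ascites fluid was determined.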

Mus musculus [11] = experiment: Antitumor activity in CF1 mice bearing Ehrlich ascites carcinoma measured as percent ascrit packed cell volume at 10 mg/kg; format: functional; outline: as §5
Mus musculus [12] = experiment: Antitumor activity in CF1 mice bearing Ehrlich ascites carcinoma measured as percent ascrit packed cell volume at 5 mg/kg; format: functional; outline: as §4
Mus musculus [13] = experiment: Anti tumor activity in mice bearing lymphocytic leukemia P-388 at 1 mg/kg; format: functional
Outline: (§6)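 Male BDF1 mice (20–23 g) were inoculated ip with 1 × 10⁶ P-388 leukemia cells on day 0. Compound was given ip once daily on days 1–14 in 0.05% Tween 80 vehicle, with a vehicle control group and 5-fluorouracil as positive control. Activity was scored as % T/C, average days survived treated/control, with >125% taken as significant.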

Mus musculus [14] = experiment: Antitumor activity in CF1 mice bearing Ehrlich ascites carcinoma measured as ascites volume at 10 mg/kg; format: functional; outline: as §3
Mus musculus [15] = experiment: Antitumor activity in CF1 mice bearing Ehrlich ascites carcinoma measured as percentage inhibition at 3 mg/kg; IA=inactive; format: functional, organism-based; set-up: dose 3 mg/kg; outline: as §2
Mus musculus [16] = experiment: Antitumor activity in CF1 mice bearing Ehrlich ascites carcinoma measured as percentage inhibition at 8 mg/kg; format: functional; outline: as §1
Mus musculus [17] = experiment: Antitumor activity in CF1 mice bearing Ehrlich ascites carcinoma measured as survivors on day 9 at 3 mg/kg; 6/6; format: functional
Mus musculus [18] = experiment: Antitumor activity in CF1 mice bearing Ehrlich ascites carcinoma measured as ascites volume at 3 mg/kg; format: functional; outline: as §4
Mus musculus [19] = experiment: Antitumor activity in CF1 mice bearing Ehrlich ascites carcinoma measured as ascites volume at 8 mg/kg; format: functional; outline: as §4
Mus musculus [20] = experiment: Average days survived for treated / average days survived for control at 1 (mg/kg); 10/9.2; format: functional
Mus musculus [21] = experiment: Antitumor activity in CF1 mice bearing Ehrlich ascites carcinoma measured as survivors on day 9 at 8 mg/kg; 5/6; format: functional
Mus musculus [22] = experiment: (§7) Antitumor activity in CF1 mice bearing Ehrlich ascites carcinoma measured as percent ascrit packed cell volume at 3 mg/kg; format: functional; outline: as §5
Mus musculus [23] = experiment: Antitumor activity in CF1 mice bearing Ehrlich ascites carcinoma measured as percent ascrit packed cell volume at 8 mg/kg; format: functional; outline: as §4
Mus musculus [24] = experiment: Antitumor activity in 6 CF1 mice bearing Ehrlich ascites carcinoma measured as survivors on day 9 at 1 mg/kg; 6/6; format: functional
Mus musculus [25] = experiment: Antitumor activity in 6 CF1 mice bearing Ehrlich ascites carcinoma measured as survivors on day 9 at 3 mg/kg; 6/6; format: functional
Mus musculus [26] = experiment: Antitumor activity in 6 CF1 mice bearing Ehrlich ascites carcinoma measured as survivors on day 9 at 5 mg/kg; 6/6; format: functional
Mus musculus [27] = experiment: Antitumor activity in 6 CF1 mice bearing Ehrlich ascites carcinoma measured as survivors on day 9 at 8 mg/kg; 5/6; format: functional
Mus musculus [28] = experiment: Antitumor activity in CF1 mice bearing Ehrlich ascites carcinoma measured as percentage inhibition at 1 mg/kg; IA means inactive; format: functional, organism-based; set-up: dose 1 mg/kg; outline: as §1
Mus musculus [29] = experiment: Antitumor activity in CF1 mice bearing Ehrlich ascites carcinoma measured as percentage inhibition at 3 mg/kg; IA means inactive; format: functional, organism-based; set-up: dose 3 mg/kg; outline: as §1
Mus musculus [30] = experiment: as §7; format: functional; outline: as §4; remark: listed apart in the source
Mus musculus [31] = experiment: Antitumor activity in CF1 mice bearing Ehrlich ascites carcinoma measured as percentage inhibition at 1 mg/kg; IA= inactive; format: functional, organism-based; set-up: dose 1 mg/kg; outline: as §2
Mus musculus [32] = experiment: Antitumor activity in CF1 mice bearing Ehrlich ascites carcinoma measured as survivors on day 9 at 1 mg/kg; 6/6; format: functional
Mus musculus [33] = experiment: Average days survived for treated / average days survived for control at 1 (mg/kg); 9.6/9.2; format: functional
Mus musculus [34] = experiment: Average days survived for treated / average days survived for control at 10 (mg/kg); 6.4/9.2; format: functional
Mus musculus [35] = experiment: Average days survived for treated / average days survived for control at 20 (mg/kg); 4.8/9.2; format: functional
Mus musculus [36] = experiment: Average days survived for treated / average days survived for control at 30 (mg/kg); 3.0/9.2; format: functional
Mus musculus [37] = experiment: Average days survived for treated / average days survived for control at 5 (mg/kg); 8.8/9.2; format: functional
Mus musculus [38] = experiment: Antitumor activity in CF1 mice bearing Ehrlich ascites carcinoma measured as survivors on day 9 at 5 mg/kg; 6/6; format: functional
Mus musculus [39] = experiment: Anti tumor activity in mice bearing lymphocytic leukemia P-388 at 10 mg/kg; format: functional; outline: as §6
Mus musculus [40] = experiment: Anti tumor activity in mice bearing lymphocytic leukemia P-388 at 20 mg/kg; format: functional
Outline: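 Male BDF1 mice (20–23 g) inoculated ip with 1 × 10⁶ P-388 lymphocytic leukemia cells on day 0. Test agents were given ip once daily on days 1–14, with 0.05% Tween 80 as vehicle for treated and control groups. Read-out is %T/C, the mean days survived by treated over control. Values above 125% were counted as significant. 5-Fluorouracil was the positive control.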

Mus musculus [41] = experiment: Anti tumor activity in mice bearing lymphocytic leukemia P-388 at 30 mg/kg; format: functional; outline: as §6
Mus musculus [42] = experiment: Anti tumor activity in mice bearing lymphocytic leukemia P-388 at 5 mg/kg; format: functional; outline: as §6
Mus musculus [43] = experiment: Antitumor activity in 6 CF1 mice bearing Ehrlich ascites carcinoma measured as survivors on day 9 at 5 mg/kg; 5/6; format: functional
Mus musculus [44] = experiment: Antitumor activity in 6 CF1 mice bearing Ehrlich ascites carcinoma measured as survivors on day 9 at 8 mg/kg; 6/6; format: functional
Mus musculus [45] = experiment: Antitumor activity in CF1 mice bearing Ehrlich ascites carcinoma measured as percentage inhibition at 5 mg/kg; IA means inactive; format: functional, organism-based; set-up: dose 5 mg/kg; outline: as §1
Mus musculus [46] = experiment: Antitumor activity in CF1 mice bearing Ehrlich ascites carcinoma measured as percentage inhibition at 8 mg/kg; IA means inactive; format: functional, organism-based; set-up: dose 8 mg/kg; outline: as §1

Row | SMILES | inhibition in vivo at 5 mg/kg (Mus musculus [1]) | inhibition (Mus musculus [4]) | Survivors (Mus musculus [5]) | ascites volume (Mus musculus [6]) | ascites volume (Mus musculus [7]) | Survivors (Mus musculus [9]) | packed cell volume (Mus musculus [10]) | packed cell volume (Mus musculus [11]) | packed cell volume (Mus musculus [12]) | T/C (Mus musculus [13]) | ascites volume (Mus musculus [14]) | inhibition in vivo at 8 mg/kg (Mus musculus [16]) | ascites volume (Mus musculus [18]) | ascites volume (Mus musculus [19]) | packed cell volume (Mus musculus [23]) | Survivors (Mus musculus [24]) | inhibition (Mus musculus [28]) | other results
1 | CCCSC1=C(N2CC2)C(=O)c2cnn(C)c2C1=O | 78.5% | inactive | 5 | 0.26 ml mouse-1 | 0.88 ml mouse-1 | 5 | 37.2% | 39.4% | 37.8% | 102% | 1.5 ml mouse-1 |  |  |  |  |  |  | Survivors (Mus musculus [2]): 5; inhibition in vivo at 1 mg/kg (Mus musculus [3]): 74.1%; Average survival (days) (Mus musculus [8]): 9.4
2 | CC(=O)NC1=C(N2CC2)C(=O)c2c(cnn2C)C1=O | 78.3% |  |  |  | 0.9 ml mouse-1 | 5 |  |  | 37.4% | 109% |  | 25.8% | 3.2 ml mouse-1 | 1.2 ml mouse-1 | 38.6% |  |  | inhibition (Mus musculus [15]): inactive; Survivors (Mus musculus [17]): 6; Average survival (days) (Mus musculus [20]): 10; Survivors (Mus musculus [21]): 5; packed cell volume (Mus musculus [22]): 41.4%
3 | CC(=O)NC1=C(Cl)C(=O)c2[nH]ncc2C1=O | 83.2% |  |  | 3.6 ml mouse-1 | 0.33 ml mouse-1 |  | 40% |  | 20.2% |  |  | 46.9% | 3.6 ml mouse-1 | 1.8 ml mouse-1 | 30.8% | 6 | inactive | Survivors (Mus musculus [25]): 6; Survivors (Mus musculus [26]): 6; Survivors (Mus musculus [27]): 5; inhibition (Mus musculus [29]): inactive; packed cell volume (Mus musculus [30]): 38.1%
4 | Cn1ncc2c1C(=O)C(Cl)=C(N1CC1)C2=O | 5.8% | inactive | 5 | 2 ml mouse-1 | 2.5 ml mouse-1 |  | 35.2% | 37.3% | 41.4% | 107% | 3.4 ml mouse-1 |  |  |  |  |  |  | inhibition (Mus musculus [31]): inactive; Survivors (Mus musculus [32]): 6; Average survival (days) (Mus musculus [33]): 9.6; Average survival (days) (Mus musculus [34]): 6.4; Average survival (days) (Mus musculus [35]): 4.8; Average survival (days) (Mus musculus [36]): 3; Average survival (days) (Mus musculus [37]): 8.8; Survivors (Mus musculus [38]): 6; T/C (Mus musculus [39]): 70%; T/C (Mus musculus [40]): 52%; T/C (Mus musculus [41]): 33%; T/C (Mus musculus [42]): 96%
5 | NC1=C(Cl)C(=O)c2[nH]ncc2C1=O |  |  |  | 2.1 ml mouse-1 | 2.7 ml mouse-1 |  | 37.6% |  | 32.3% |  |  |  |  | 3 ml mouse-1 | 29.1% | 6 | inactive | Survivors (Mus musculus [43]): 5; Survivors (Mus musculus [44]): 6; inhibition (Mus musculus [45]): inactive; inhibition (Mus musculus [46]): inactive

Source: ChEMBL document CHEMBL1122443, “Synthesis and antitumor evaluation of selected 5,6-disubstituted 1(2)H-indazole-4,7-diones” (1983)
